Assay results published in publication PMC4831585 (Journal of the American Chemical Society, 2015).
Ends that are not written are not given here.

Legend:
wt-MoaA [1] = molecular target: T1, wt-MoaA (Staphylococcus aureus, UniProt P69848); conditions: [3′-D]GTP vs GTP as substrate; wt-MoaA reaction; cited from earlier work
G340A-MoaA [2] = molecular target: T2, G340A-MoaA (Staphylococcus aureus, UniProt P69848, G340A); assay: Abortive SAM cleavage; format: biochemical; conditions: G340A-MoaA with 11-mer wt peptide, 5′-dA vs cPMP amounts; triplicate, SD
wt-MoaA [3] = molecular target: T1, wt-MoaA; assay: Abortive SAM cleavage; format: biochemical; conditions: 5′-dA vs cPMP amounts, triplicate, SD
R330A/K331A/K332A-MoaA = R330A/K331A/K332A-MoaA (Staphylococcus aureus, UniProt P69848, K331A/K332A/R330A); assay: MoaA/MoaC coupled assay / peptide rescue, R330A/K331A/K332A-MoaA; format: biochemical; conditions: for activity restoration by peptide: peptide 200 μM (Figure 4A)
G340A-MoaA [4] = molecular target: T2, G340A-MoaA; assay: MoaA/MoaC coupled assay; format: biochemical; conditions: for activity restoration lower than the 11-mer peptide: G340A-MoaA, peptide 200 μM (Figure 4A)
MoaA GG-motif mutants = assay: MoaA/MoaC coupled assay / peptide rescue, MoaA GG-motif mutants; format: biochemical, Staphylococcus aureus; conditions: for increase of Km over wt-MoaA: GG-motif mutants with 500 μM 11-mer peptide vs wt-MoaA
wt-MoaA [5] = molecular target: T1, wt-MoaA; assay: Anaerobic ITC, wt-MoaA; format: binding
Method in brief: (§1)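 His6-tagged S. aureus MoaA (wild type or GG-motif point mutants) was expressed in E. coli, purified and reconstituted anaerobically. […] Run as 29 injections at 24 °C, 307 rpm, with degassed buffer-only control titration.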

MoaA G340A = molecular target: T3, MoaA G340A (Staphylococcus aureus, UniProt P69848, G340A); assay: Anaerobic ITC, G340A-MoaA; format: binding
T3 sequence (P69848 1-340 G340A): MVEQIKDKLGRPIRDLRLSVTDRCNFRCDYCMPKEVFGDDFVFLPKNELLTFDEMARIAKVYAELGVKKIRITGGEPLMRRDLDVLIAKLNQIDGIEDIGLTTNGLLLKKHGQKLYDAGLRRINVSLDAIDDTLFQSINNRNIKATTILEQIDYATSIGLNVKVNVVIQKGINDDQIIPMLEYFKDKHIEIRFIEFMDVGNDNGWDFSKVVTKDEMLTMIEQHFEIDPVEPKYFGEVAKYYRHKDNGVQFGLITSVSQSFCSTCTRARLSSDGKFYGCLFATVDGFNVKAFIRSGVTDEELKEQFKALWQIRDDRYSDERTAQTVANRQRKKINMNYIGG
Method in brief: as §1

MoaA G339A = MoaA G339A (Staphylococcus aureus, UniProt P69848, G339A); assay: Anaerobic ITC, G339A-MoaA; format: binding
Method in brief: as §1

D198A-MoaA = D198A-MoaA (Staphylococcus aureus, UniProt P69848, D198A); format: biochemical; conditions: without peptide; coupled assay
[6] = with 500 μM 11-mer wt peptide, coupled assay with MoaC, pH 7.6, 25 °C

For `[2H][C@@]1(O)[C@@H](COP(=O)(O)OP(=O)(O)OP(=O)(O)O)O[C@@H](n2cnc3c(=O)[nH]c(N)nc32)[C@@H]1O` [[3′-D]GTP], the KIE (wt-MoaA [1]) is given as 1.28 ± 0.05, the “uncoupling (abortive SAM cleavage relative to cPMP formation)” value (G340A-MoaA [2]) is given as 25 ± 6.7% and the “uncoupling (abortive SAM cleavage relative to cPMP formation)” value (wt-MoaA [3]) is given as 5.5 ± 3.0%.

For INMNYIGG [8-mer], the “activity restoration by peptide” value (R330A/K331A/K332A-MoaA) was “No significant activity restoration” and the “activity restoration lower than the 11-mer peptide” value (G340A-MoaA [4]; coupled assay) was 10 fold.

With `C[S+](CC[C@H](N)C(=O)[O-])C[C@H]1O[C@@H](n2cnc3c(N)ncnc32)[C@H](O)[C@@H]1O` (stereo partly drawn) [SAM, S-adenosyl-L-methionine] the “increase of Km over wt-MoaA” value (MoaA GG-motif mutants) was 7–18 fold, the Kd (wt-MoaA [5]) was 1.7 ± 0.6 µM and the Kd (MoaA G340A) was greater than 90 µM. It also gave a Kd (MoaA G339A) greater than 90 µM and a Km (G340A-MoaA [4]; [6]) of 37 ± 14 µM.

Molecule RKKINMNYIGG [11-mer wt peptide] has a Kd (R330A/K331A/K332A-MoaA; Kd (peptide titration, figure legend), Figure 4B, nonlinear fit to Hill equation) of 172 µM and a Kd (G340A-MoaA [4]; KD (peptide titration, figure legend), Figure 3C, nonlinear fit to the Hill equation, coupled assay) of 151 µM.

For `Nc1nc2c(ncn2[C@@H]2O[C@H](COP(=O)(O)OP(=O)(O)OP(=O)(O)O)[C@@H](O)[C@H]2O)c(=O)[nH]1` [GTP, Guanosine 5′-triphosphate], the “increase of Km over wt-MoaA” value (MoaA GG-motif mutants) was 2–17 fold, the Kd (wt-MoaA [5]) was 5 ± 3 µM and the “uncoupling (abortive SAM cleavage relative to cPMP formation)” value (G340A-MoaA [2]) was 8.2 ± 4.8%. For the same molecule, the Kd (MoaA G340A) was 5.2 ± 2.3 µM, the Kd (MoaA G339A) was 0.46 ± 0.01 µM and the Km (G340A-MoaA [4]; [6]) was 7.7 ± 3.8 µM. For the same molecule, the kcat (G340A-MoaA [4]; [6]) was 0.000783 ± 5e-05 s⁻¹ and the “uncoupling (abortive SAM cleavage relative to cPMP formation)” value (wt-MoaA [3]) was 4.1 ± 2.7%.

In the case of NYIGG [5-mer], the “activity restoration by peptide” value (R330A/K331A/K332A-MoaA) is reported as “No significant activity restoration” and the “activity restoration lower than the 11-mer peptide” value (G340A-MoaA [4]; coupled assay) is reported as 100 fold.

In the case of RKKINMNYIGA, the “restoration of MoaA activity by GG-motif mutated peptide” value (MoaA GG-motif mutants; even at 1.0 mM peptide concentration, coupled assay (Figure 3A)) is reported as “did not restore the MoaA activity”.

B1: D198A-MoaA: S. aureus MoaA variant with D198A mutation in Loop 14 (protein)
chain: MVEQIKDKLGRPIRDLRLSVTDRCNFRCDYCMPKEVFGDDFVFLPKNELLTFDEMARIAKVYAELGVKKIRITGGEPLMRRDLDVLIAKLNQIDGIEDIGLTTNGLLLKKHGQKLYDAGLRRINVSLDAIDDTLFQSINNRNIKATTILEQIDYATSIGLNVKVNVVIQKGINDDQIIPMLEYFKDKHIEIRFIEFMAVGNDNGWDFSKVVTKDEMLTMIEQHFEIDPVEPKYFGEVAKYYRHKDNGVQFGLITSVSQSFCSTCTRARLSSDGKFYGCLFATVDGFNVKAFIRSGVTDEELKEQFKALWQIRDDRYSDERTAQTVANRQRKKINMNYIGG
In the case of B1, the “activity of mutant relative to wt-MoaA” value (D198A-MoaA) is reported as 8 % the activity of wt-MoaA.

B2: R330A/K331A/K332A-MoaA (protein)
chain: MVEQIKDKLGRPIRDLRLSVTDRCNFRCDYCMPKEVFGDDFVFLPKNELLTFDEMARIAKVYAELGVKKIRITGGEPLMRRDLDVLIAKLNQIDGIEDIGLTTNGLLLKKHGQKLYDAGLRRINVSLDAIDDTLFQSINNRNIKATTILEQIDYATSIGLNVKVNVVIQKGINDDQIIPMLEYFKDKHIEIRFIEFMDVGNDNGWDFSKVVTKDEMLTMIEQHFEIDPVEPKYFGEVAKYYRHKDNGVQFGLITSVSQSFCSTCTRARLSSDGKFYGCLFATVDGFNVKAFIRSGVTDEELKEQFKALWQIRDDRYSDERTAQTVANRQAAAINMNYIGG
With B2 the “activity of mutant relative to wt-MoaA” value (R330A/K331A/K332A-MoaA; without peptide) was 8 % the activity of wt-MoaA.
